According to ChEMBL document CHEMBL5356993, “Novel pyrazolo[3,4-d]pyrimidine derivatives: design, synthesis, anticancer evaluation, VEGFR-2 inhibition, and antiangiogenic activity” (RSC Med Chem, 2023):

Experiments:
Format in all cases: functional
Details in all cases: read-out: GI
OVCAR-5 = experiment: Antiproliferative activity against human OVCAR-5 cells assessed as cell growth inhibition at 10 uM incubated for 48 hrs by SRB assay relative to control
Method in brief: (§1)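 Cells plated in 96-well plates at […] cells/well and preincubated 24 h at 37 °C, 5% CO2. Time-zero plates were TCA-fixed. Compound was diluted in medium with 50 µg/mL gentamicin and cells exposed for 48 h. Adherent cells fixed with 10% final TCA; suspension cells with 16% final TCA. Plates stained with 0.4% SRB in 1% acetic acid, dye solubilized in 10 mM Trizma, absorbance read at 515 nm. Percent growth calculated against time-zero and control.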

COLO 205 = experiment: Antiproliferative activity against human COLO 205 cells assessed as cell growth inhibition at 10 uM incubated for 48 hrs by SRB assay relative to control
HCT-15 = experiment: Antiproliferative activity against human HCT-15 cells assessed as cell growth inhibition at 10 uM incubated for 48 hrs by SRB assay relative to control
HT-29 = experiment: Antiproliferative activity against human HT-29 cells assessed as cell growth inhibition at 10 uM incubated for 48 hrs by SRB assay relative to control; method in brief: as §1
KM12 = experiment: Antiproliferative activity against human KM12 cells assessed as cell growth inhibition at 10 uM incubated for 48 hrs by SRB assay relative to control; method in brief: as §1
SW-620 = experiment: Antiproliferative activity against human SW620 cells assessed as cell growth inhibition at 10 uM incubated for 48 hrs by SRB assay relative to control
Method in brief: (§2)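 Cells pre-incubated 24 h at 37°C, 5% CO2, then exposed to compound (DMSO stock diluted in medium with 50 µg/mL gentamicin) for 48 h. Adherent cells fixed with cold TCA (final 10%, 60 min, 4°C); suspension cells fixed with 16% TCA final. Stained with 0.4% SRB in 1% acetic acid for 10 min, dye solubilized in 10 mM Trizma base, absorbance read at 515 nm. Growth calculated against time-zero and untreated control plates.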

SF-295 = experiment: Antiproliferative activity against human SF-295 cells assessed as cell growth inhibition at 10 uM incubated for 48 hrs by SRB assay relative to control; method in brief: as §1
SF-539 = experiment: Antiproliferative activity against human SF-539 cells assessed as cell growth inhibition at 10 uM incubated for 48 hrs by SRB assay relative to control; method in brief: as §1
SNB-19 = experiment: Antiproliferative activity against human SNB-19 cells assessed as cell growth inhibition at 10 uM incubated for 48 hrs by SRB assay relative to control; method in brief: as §2
SNB-75 = experiment: Antiproliferative activity against human SNB-75 cells assessed as cell growth inhibition at 10 uM incubated for 48 hrs by SRB assay relative to control; method in brief: as §2
U-251 = experiment: Antiproliferative activity against human U-251 cells assessed as cell growth inhibition at 10 uM incubated for 48 hrs by SRB assay relative to control; method in brief: as §2
LOX IMVI = experiment: Antiproliferative activity against human LOX IMVI cells assessed as cell growth inhibition at 10 uM incubated for 48 hrs by SRB assay relative to control
Malme-3M = experiment: Antiproliferative activity against human Malme-3M cells assessed as cell growth inhibition at 10 uM incubated for 48 hrs by SRB assay relative to control
M14 = experiment: Antiproliferative activity against human M14 cells assessed as cell growth inhibition at 10 uM incubated for 48 hrs by SRB assay relative to control; method in brief: as §1
MDA-MB-435 = experiment: Antiproliferative activity against human MDA-MB-435 cells assessed as cell growth inhibition at 10 uM incubated for 48 hrs by SRB assay relative to control
SK-MEL-2 = experiment: Antiproliferative activity against human SK-MEL-2 cells assessed as cell growth inhibition at 10 uM incubated for 48 hrs by SRB assay relative to control; method in brief: as §1
UACC-257 = experiment: Antiproliferative activity against human UACC-257 cells assessed as cell growth inhibition at 10 uM incubated for 48 hrs by SRB assay relative to control; method in brief: as §2
UACC-62 = experiment: Antiproliferative activity against human UACC-62 cells assessed as cell growth inhibition at 10 uM incubated for 48 hrs by SRB assay relative to control; method in brief: as §2
OVCAR-4 = experiment: Antiproliferative activity against human OVCAR-4 cells assessed as cell growth inhibition at 10 uM incubated for 48 hrs by SRB assay relative to control
A498 = experiment: Antiproliferative activity against human A498 cells assessed as cell growth inhibition at 10 uM incubated for 48 hrs by SRB assay relative to control; method in brief: as §1
ACHN = experiment: Antiproliferative activity against human ACHN cells assessed as cell growth inhibition at 10 uM incubated for 48 hrs by SRB assay relative to control
CAKI-1 = experiment: Antiproliferative activity against human CAKI-1 cells assessed as cell growth inhibition at 10 uM incubated for 48 hrs by SRB assay relative to control
RXF 393 = experiment: Antiproliferative activity against human RXF 393 cells assessed as cell growth inhibition at 10 uM incubated for 48 hrs by SRB assay relative to control; method in brief: as §1
DU-145 = experiment: Antiproliferative activity against human DU-145 cells assessed as cell growth inhibition at 10 uM incubated for 48 hrs by SRB assay relative to control
BT-549 = experiment: Antiproliferative activity against human BT-549 cells assessed as cell growth inhibition at 10 uM incubated for 48 hrs by SRB assay relative to control
HOP-92 = experiment: Antiproliferative activity against human HOP-92 cells assessed as cell growth inhibition at 10 uM incubated for 48 hrs by SRB assay relative to control; method in brief: as §1
EKVX = experiment: Antiproliferative activity against human EKVX cells assessed as cell growth inhibition at 10 uM incubated for 48 hrs by SRB assay relative to control
A549 = experiment: Antiproliferative activity against human A549 cells assessed as cell growth inhibition at 10 uM incubated for 48 hrs by SRB assay relative to control
RPMI-8226 = experiment: Antiproliferative activity against human RPMI-8226 cells assessed as cell growth inhibition at 10 uM incubated for 48 hrs by SRB assay relative to control
MOLT-4 = experiment: Antiproliferative activity against human MOLT-4 cells assessed as cell growth inhibition at 10 uM incubated for 48 hrs by SRB assay relative to control
K562 = experiment: Antiproliferative activity against human K562 cells assessed as cell growth inhibition at 10 uM incubated for 48 hrs by SRB assay relative to control
HL-60(TB) = experiment: Antiproliferative activity against human HL-60(TB) cells assessed as cell growth inhibition at 10 uM incubated for 48 hrs by SRB assay relative to control
Method in brief: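 Cells were plated at […] cells/well and preincubated 24 h at 37°C, 5% CO2, with time-zero plates TCA-fixed. Compound was diluted from DMSO stock in medium with 50 µg/mL gentamicin, then exposed for 48 h. Settled suspension cells were fixed with 80% TCA (final 16%), stained with 0.4% SRB and solubilized in 10 mM Trizma, A515. Growth was taken relative to Tz and control.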

SMILES | inhibition of growth at 10 µM (OVCAR-5) | inhibition of growth at 10 µM (COLO 205) | inhibition of growth at 10 µM (HCT-15) | inhibition of growth at 10 µM (HT-29) | inhibition of growth at 10 µM (KM12) | inhibition of growth at 10 µM (SW-620) | inhibition of growth at 10 µM (SF-295) | inhibition of growth at 10 µM (SF-539) | inhibition of growth at 10 µM (SNB-19) | inhibition of growth at 10 µM (SNB-75) | inhibition of growth at 10 µM (U-251) | inhibition of growth at 10 µM (LOX IMVI) | inhibition of growth at 10 µM (Malme-3M) | inhibition of growth at 10 µM (M14) | inhibition of growth at 10 µM (MDA-MB-435) | inhibition of growth at 10 µM (SK-MEL-2) | inhibition of growth at 10 µM (UACC-257) | inhibition of growth at 10 µM (UACC-62) | inhibition of growth at 10 µM (OVCAR-4) | inhibition of growth at 10 µM (A498) | other results
Cc1nc2c(cnn2-c2ccccc2)c(=O)n1-c1ccc(NC(=O)c2ccco2)cc1 | < 15% | < 15% | < 15% | < 15% | < 15% | < 15% | 15.3% | < 15% | < 15% | < 15% | < 15% | < 15% | 16.6% | < 15% | < 15% | < 15% | < 15% | 16.6% | 21.2% | < 15% | inhibition of growth at 10 µM (ACHN): < 15%; inhibition of growth at 10 µM (CAKI-1): < 15%; inhibition of growth at 10 µM (RXF 393): < 15%; inhibition of growth at 10 µM (DU-145): < 15%; inhibition of growth at 10 µM (BT-549): < 15%; inhibition of growth at 10 µM (HOP-92): < 15%; inhibition of growth at 10 µM (EKVX): 26.9%; inhibition of growth at 10 µM (A549): < 15%; inhibition of growth at 10 µM (RPMI-8226): 26.1%; inhibition of growth at 10 µM (MOLT-4): < 15%; inhibition of growth at 10 µM (K562): 30.1%; inhibition of growth at 10 µM (HL-60(TB)): 19.8%
Cc1nc2c(cnn2-c2ccccc2)c(=O)n1-c1ccc(N2C(=O)c3ccccc3C2=O)cc1 | < 15% | < 15% | < 15% | < 15% | < 15% | < 15% | < 15% | < 15% | < 15% | < 15% | < 15% | < 15% | < 15% | < 15% | < 15% | < 15% | < 15% | < 15% | < 15% | < 15% | inhibition of growth at 10 µM (ACHN): < 15%; inhibition of growth at 10 µM (CAKI-1): < 15%; inhibition of growth at 10 µM (RXF 393): < 15%; inhibition of growth at 10 µM (DU-145): < 15%; inhibition of growth at 10 µM (BT-549): < 15%; inhibition of growth at 10 µM (HOP-92): < 15%; inhibition of growth at 10 µM (EKVX): < 15%; inhibition of growth at 10 µM (A549): < 15%; inhibition of growth at 10 µM (RPMI-8226): < 15%; inhibition of growth at 10 µM (MOLT-4): < 15%; inhibition of growth at 10 µM (K562): < 15%; inhibition of growth at 10 µM (HL-60(TB)): < 15%
Cc1nc2c(cnn2-c2ccccc2)c(=O)n1-c1ccc(NC(=O)c2ccccc2)cc1 | < 15% | 20.2% | 20.2% | 25.2% | 24.7% | < 15% | 46.5% | 19.8% | 23.6% | 43.2% | < 15% | 26.8% | 29.8% | 23.6% | 27.2% | < 15% | 46.9% | 36.8% | 53.2% | < 15% | inhibition of growth at 10 µM (ACHN): 36.7%; inhibition of growth at 10 µM (CAKI-1): 33.4%; inhibition of growth at 10 µM (RXF 393): 18.9%; inhibition of growth at 10 µM (DU-145): 18.6%; inhibition of growth at 10 µM (BT-549): 39.1%; inhibition of growth at 10 µM (HOP-92): 29.2%; inhibition of growth at 10 µM (EKVX): 65.7%; inhibition of growth at 10 µM (A549): 28.9%; inhibition of growth at 10 µM (RPMI-8226): 43.6%; inhibition of growth at 10 µM (MOLT-4): 68.1%; inhibition of growth at 10 µM (K562): 66.8%; inhibition of growth at 10 µM (HL-60(TB)): 18.5%
CC(=O)Nc1ccc(-n2c(C)nc3c(cnn3-c3ccccc3)c2=O)cc1 | < 15% | < 15% | 15.1% | < 15% | < 15% | < 15% | 36.5% | 18.9% | 16.4% | < 15% | < 15% | 21.1% | 22.3% | < 15% | 21.1% | 24.3% | 41.7% | 38.3% | 44.8% | 16.1% | inhibition of growth at 10 µM (ACHN): 29.8%; inhibition of growth at 10 µM (CAKI-1): 31.1%; inhibition of growth at 10 µM (RXF 393): < 15%; inhibition of growth at 10 µM (DU-145): 17.8%; inhibition of growth at 10 µM (BT-549): 48%; inhibition of growth at 10 µM (HOP-92): 17%; inhibition of growth at 10 µM (EKVX): 66.8%; inhibition of growth at 10 µM (A549): < 15%; inhibition of growth at 10 µM (RPMI-8226): 47.5%; inhibition of growth at 10 µM (MOLT-4): 43.6%; inhibition of growth at 10 µM (K562): 55.4%; inhibition of growth at 10 µM (HL-60(TB)): 28.3%
Cc1nc2c(cnn2-c2ccccc2)c(=O)n1-c1ccc(N)cc1 | < 15% | < 15% | < 15% | < 15% | < 15% | < 15% | 27.1% | 19.4% | < 15% | 28.1% | < 15% | 18.5% | 17.8% | < 15% | 22.9% | 17.8% | 34.3% | 34.5% | 48.7% | 16.8% | inhibition of growth at 10 µM (ACHN): 27.1%; inhibition of growth at 10 µM (CAKI-1): 31.7%; inhibition of growth at 10 µM (RXF 393): < 15%; inhibition of growth at 10 µM (DU-145): 17.3%; inhibition of growth at 10 µM (BT-549): 31.2%; inhibition of growth at 10 µM (HOP-92): < 15%; inhibition of growth at 10 µM (EKVX): 63.3%; inhibition of growth at 10 µM (A549): < 15%; inhibition of growth at 10 µM (RPMI-8226): 48.2%; inhibition of growth at 10 µM (MOLT-4): < 15%; inhibition of growth at 10 µM (K562): 52.1%; inhibition of growth at 10 µM (HL-60(TB)): < 15%
